# From ChEMBL document CHEMBL4265926, “Synthesis and antibacterial activity evaluation of novel biaryloxazolidinone analogues containing a hydrazone moiety as promising antibacterial agents” (Eur J Med Chem, 2018)
# Legend:
# [1] = target: T1, MAO-A (amine oxidase [flavin-containing] A) (Homo sapiens, UniProt P21397); assay: Inhibition of recombinant human MAOA expressed in baculovirus infected Sf9 insect cells at 30 uM using luciferin derived substrate pretreated for 15 mins followed by substrate addition and measured after 60 mins by luminescence assay relative to control; settings: probe luciferin derived substrate
# T1 sequence (P21397 whole entry): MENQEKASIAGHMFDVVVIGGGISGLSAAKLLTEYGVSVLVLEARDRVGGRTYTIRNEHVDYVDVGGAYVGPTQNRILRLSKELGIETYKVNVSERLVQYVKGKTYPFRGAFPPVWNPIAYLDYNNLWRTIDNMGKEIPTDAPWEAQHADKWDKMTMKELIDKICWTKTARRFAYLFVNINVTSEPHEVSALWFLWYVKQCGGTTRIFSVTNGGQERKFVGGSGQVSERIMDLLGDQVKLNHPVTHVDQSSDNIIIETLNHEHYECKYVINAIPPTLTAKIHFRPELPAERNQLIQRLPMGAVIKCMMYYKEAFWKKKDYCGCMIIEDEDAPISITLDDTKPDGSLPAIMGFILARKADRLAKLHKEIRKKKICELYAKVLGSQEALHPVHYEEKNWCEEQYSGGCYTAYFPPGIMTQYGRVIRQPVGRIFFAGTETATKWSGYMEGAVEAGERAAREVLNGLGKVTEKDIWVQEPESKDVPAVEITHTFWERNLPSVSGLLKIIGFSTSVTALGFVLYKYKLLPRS
# Summary of the method: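 Human recombinant MAO-A with MAO-Glo luminescent kit. Compounds in DMSO (final 1% DMSO) preincubated with enzyme 15 min at room temperature, then luciferin derivative substrate added and reacted 60 min at room temperature. Luciferase detection reagent added for 20 min before luminescence read. Buffer replacing enzyme served as 100% inhibition control and DMSO as no-inhibition control; percent inhibition calculated against both.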
# Enterococcus faecalis [2] = assay: Antibacterial activity against linezolid-resistant Enterococcus faecalis clinical isolates by broth liquid microdilution method; assay type: functional
# Summary of the method: (§1)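 Isolates were identified on an automated MicroScan WalkAway 96 system. Susceptibility was tested by broth microdilution following CLSI guidelines. MIC was taken as the lowest concentration giving complete inhibition of bacterial growth. S. aureus ATCC 29213 served as the control strain.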
# Staphylococcus aureus [3] = assay: Antibacterial activity against methicillin-sensitive Staphylococcus aureus clinical isolates by broth liquid microdilution method; assay type: functional; summary of the method: as §1
# Staphylococcus aureus [4] = assay: Antibacterial activity against methicillin-sensitive Staphylococcus aureus by broth liquid microdilution method; assay type: functional; summary of the method: as §1
# Staphylococcus aureus [5] = assay: Antibacterial activity against Staphylococcus aureus ATCC 29213 by broth liquid microdilution method; assay type: functional; summary of the method: as §1
# Staphylococcus aureus [6] = assay: Antibacterial activity against methicillin-resistant Staphylococcus aureus by broth liquid microdilution method; assay type: functional; summary of the method: as §1
# Enterococcus faecalis [7] = assay: Antibacterial activity against linezolid-resistant Enterococcus faecalis by broth liquid microdilution method; assay type: functional; summary of the method: as §1
# Staphylococcus aureus [8] = assay: Antibacterial activity against methicillin-resistant Staphylococcus aureus clinical isolates by broth liquid microdilution method; assay type: functional; summary of the method: as §1
# Staphylococcus aureus [9] = assay: Potency index, ratio of linezolid MIC to test compound MIC for methicillin-sensitive Staphylococcus aureus; assay type: functional
# Enterococcus faecium [10] = assay: Antibacterial activity against vancomycin-resistant Enterococcus faecium by broth liquid microdilution method; assay type: functional; summary of the method: as §1
# Staphylococcus aureus [11] = assay: Potency index, ratio of linezolid MIC to test compound MIC for Staphylococcus aureus ATCC 29213; assay type: functional
# Summary of the method: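 MIC by broth microdilution per CLSI guidelines, taken as the lowest concentration giving complete growth inhibition; isolates identified on MicroScan WalkAway 96; S. aureus ATCC29213 used as control strain. Index expressed as linezolid MIC divided by test compound MIC.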
# Enterococcus faecium [12] = assay: Antibacterial activity against vancomycin-resistant Enterococcus faecium clinical isolates by broth liquid microdilution method; assay type: functional; summary of the method: as §1
# [13] = Intrinsic clearance in human liver microsomes at 1.5 uM pretreated for 5 mins followed by NADPH addition measured after 5 to 45 mins by LC-MS analysis; assay type: ADME, microsome; settings: read-out: CLH
# Summary of the method: (§2)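 Human liver microsomes with 1.5 µM compound in a 0.75 mg/mL microsome mix were pre-warmed at 37 °C for 5 min. Reaction started with NADPH (6 mM stock). Samples were quenched with acetonitrile plus internal standard at 0, 5, 15, 30 and 45 min, then read by LC/MS, in duplicate. T1/2 = ln(2)/k from the log-linear slope; Clint derived from T1/2; % remaining read at 45 min.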
# [14] = Half life in human liver microsomes at 1.5 uM in presence of NADPH by LC-MS analysis; assay type: ADME, microsome; summary of the method: as §2
# [15] = Stability in human liver microsomes assessed as parent compound remaining at 1.5 uM pretreated for 5 mins followed by NADPH addition measured after 45 mins by LC-MS analysis; assay type: ADME, microsome; settings: read-out: Stability; summary of the method: as §2
# HepG2 = assay: Cytotoxicity against human HepG2 cells after 48 hrs by MTT assay; assay type: cell-based; settings: HepG2, 48 h
# Summary of the method: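 HepG2 cells grown in RPMI1640 with 10% FBS; about 4×10⁴ cells per well seeded in MEM, incubated 24 h at 37 ℃ in 5% CO₂, then exposed to compounds at indicated final concentrations for 48 h. MTT added (final 0.5 mg/mL) for 4 h at 37 ℃, formazan dissolved in DMSO, absorbance read at 492 nm. Triplicate runs; IC50 as mean ± SD.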
SMILES,"inhibition at 1 h, 30 µM [1]",MIC (Enterococcus faecalis [2]),MIC50 (Enterococcus faecalis [2]),MIC90 (Enterococcus faecalis [2]),MIC (Staphylococcus aureus [3]),MIC50 (Staphylococcus aureus [3]),MIC90 (Staphylococcus aureus [3]),MIC (Staphylococcus aureus [4]),MIC (Staphylococcus aureus [5]),MIC (Staphylococcus aureus [6]),MIC (Enterococcus faecalis [7]),MIC50 (Staphylococcus aureus [8]),MIC90 (Staphylococcus aureus [8]),Ratio (Staphylococcus aureus [9]),MIC (Enterococcus faecium [10]),Ratio (Staphylococcus aureus [11]),MIC (Enterococcus faecium [12]),MIC50 (Enterococcus faecium [12]),MIC90 (Enterococcus faecium [12]),"remaining at 0.75 h, 1.5 µM [15]",further results
CC(=O)NC[C@H]1CN(c2ccc(-c3ccc(/C=N/N4CCSCC4)cc3)c(F)c2)C(=O)O1,81%,0.0625 to 0.25 µg/mL,0.125 µg/mL,0.5 µg/mL,0.0625 to 0.25 µg/mL,0.125 µg/mL,0.25 µg/mL,0.0675 µg/mL,0.0675 µg/mL,0.0675 µg/mL,0.0675 µg/mL,0.125 µg/mL,0.25 µg/mL,15 - 30,0.0675 µg/mL,15 - 30,0.0625 to 0.5 µg/mL,0.15 µg/mL,0.5 µg/mL,–,–
CC(=O)NC[C@H]1CN(c2ccc(-c3ccc(/C=N/N4CC[S+]([O-])CC4)cc3)c(F)c2)C(=O)O1,88%,0.0625 to 0.25 µg/mL,0.125 µg/mL,0.5 µg/mL,0.0625 to 0.25 µg/mL,0.125 µg/mL,0.25 µg/mL,0.0675 µg/mL,0.0675 µg/mL,0.0675 µg/mL,0.0675 µg/mL,0.125 µg/mL,0.25 µg/mL,15 - 30,0.0675 µg/mL,15 - 30,0.0625 to 0.5 µg/mL,0.125 µg/mL,0.5 µg/mL,–,–
CC(=O)NC[C@H]1CN(c2ccc(-c3ccc(/C=N/N4CCN(C)CC4)cc3)c(F)c2)C(=O)O1,71%,0.0625 to 0.25 µg/mL,0.125 µg/mL,0.125 µg/mL,0.0625 to 0.25 µg/mL,0.0625 µg/mL,0.125 µg/mL,0.0675 µg/mL,0.0675 µg/mL,0.0675 µg/mL,0.0675 µg/mL,0.0625 µg/mL,0.125 µg/mL,15 - 30,0.0675 µg/mL,15 - 30,0.0625 to 0.5 µg/mL,0.25 µg/mL,0.5 µg/mL,64.7%,CLint scaled at 1.5 µM [13]: 23.9 mL/min/kg; half-life at 1.5 µM [14]: 1.21 h; IC50 (HepG2): 820 nM
CC(=O)NC[C@H]1CN(c2ccc(N3CCOCC3)c(F)c2)C(=O)O1 [LINEZOLID],74%,> 16 µg/mL,> 16 µg/mL,> 16 µg/mL,1 to 2 µg/mL,2 µg/mL,2 µg/mL,1 µg/mL,1 µg/mL,1 µg/mL,> 16 µg/mL,2 µg/mL,4 µg/mL,–,2 µg/mL,–,1 to 4 µg/mL,2 µg/mL,4 µg/mL,104%,MIC (Staphylococcus aureus [8]): 1 to 4 µg/mL; IC50 (HepG2): > 25000 nM
